The values that follow come from ChEMBL document CHEMBL1138359, “Syntheses of nicotinamide riboside and derivatives: effective agents for increasing nicotinamide adenine dinucleotide concentrations in mammalian cells” (J Med Chem, 2007).

Each structure is given as a SMILES string.

Series [1] in a line: Cell viability in mouse AB1 cells at 750 uM after 48 hrs by MTT assay relative to control. It counts as cell-based. Conditions: read-out: Activity. An outline of the steps:
(§1)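 Cells grown 24 h, then exposed to 750 µM compound for 48 h. Viability read by MTT assay and given as % of untreated control. Duplicate experiments.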
In general terms: Tetrazolium assays rely on reduction of a dye to a coloured formazan, in cell work by metabolically active cells.

The nature of series [2]: Cell viability in HEK293 cells at 750 uM after 48 hrs by MTT assay relative to control. It counts as cell-based. Conditions: human, read-out: Activity. In outline: as §1
A short description of series [3]: Cell viability in mouse Neuro 2a cells at 750 uM after 48 hrs by MTT assay relative to control. The class given is cell-based, N2a. Conditions: read-out: Activity. An outline of the steps: as §1
Series [4] is described as follows: Increase in NAD+ concentration in mouse AB1 cells at 670 uM after 24 hrs by isotope-dilution technique relative to control. The class given is functional. An outline of the steps: (§2)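 Cells exposed to 670 µM compound for 24 h. NAD+ was then quantified by an MS-based isotope-dilution method using an 18O standard and expressed relative to untreated controls. All cell experiments were run in duplicate.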

Series [5] concerns HEK293. The experiment in a line: Increase in NAD+ concentration in HEK293 cells at 670 uM after 24 hrs by isotope-dilution technique relative to control. It counts as functional, Homo sapiens. In outline: as §2
A short description of series [6]: Increase in NAD+ concentration in mouse Neuro 2a cells at 670 uM after 24 hrs by isotope-dilution technique relative to control. It counts as functional, N2a. In outline:
as §2

A short description of series [7]: Increase in NAD+ concentration in mouse AB1 cells at 750 uM after 24 hrs by isotope-dilution technique. It counts as functional.
In series [8] the test system is HEK293. The experiment in a line: Increase in NAD+ concentration in HEK293 cells at 750 uM after 24 hrs by isotope-dilution technique. It counts as functional, Homo sapiens.
A short description of series [9]: Increase in NAD+ concentration in mouse Neuro 2a cells at 750 uM after 24 hrs by isotope-dilution technique. It counts as functional, N2a.
Series [10] in a line: Cytotoxicity against mouse AB1 cells. It counts as cell-based.
Series [11] deals with HEK293. Put plainly: Cytotoxicity against HEK293 cells. Conditions: human. It counts as cell-based.
Series [12] can be described thus: Cytotoxicity against mouse Neuro 2a cells. The following applies: n2a. The class given is cell-based.

For the compound `NC(=O)c1ccc[n+]([C@@H]2O[C@H](CO)[C@@H](O)[C@H]2O)c1` [NICOTINAMIDE RIBOSIDE], the viability at 48 h, 750 µM in series [1] was 123%; in series [2], 111%; in series [3], 107%.
For `C=CCNC(=O)c1ccc[n+]([C@@H]2O[C@H](CO)[C@@H](O)[C@H]2O)c1` the same measures were 57%, 78% and 80%.
On to `O=C(O)c1ccc[n+]([C@@H]2O[C@H](CO)[C@@H](O)[C@H]2O)c1`, for which the Activity is 1.5% in [4], 1.9% in [5] and 1.7% in series [6]. In addition, the results for the viability at 48 h, 750 µM in series [1], in series [2] and in series [3] were 111%, 92% and 125%, respectively.
On to `CN(C)C(=O)c1ccc[n+]([C@@H]2O[C@H](CO)[C@@H](O)[C@H]2O)c1`, for which the viability at 48 h, 750 µM in series [1] came out at 132%; in series [2], 78%; in series [3], 35%.
For `CCNC(=O)c1ccc[n+]([C@@H]2O[C@H](CO)[C@@H](O)[C@H]2O)c1`, the viability at 48 h, 750 µM in [1] amounted to 57%; in series [2] it was 48%; in [3], 38%.
Turning to `CCOC(=O)c1ccc[n+]([C@@H]2O[C@H](CO)[C@@H](O)[C@H]2O)c1`, the viability at 48 h, 750 µM in [1] came out at 103%; in [2], 92%; in series [3] it was 169%.
For `COC(=O)c1ccc[n+]([C@@H]2O[C@H](CO)[C@@H](O)[C@H]2O)c1`, the viability at 48 h, 750 µM was determined as 125% in series [1], 94% in [2] and 76% in series [3].
Turning to `O=C(NCCO)c1ccc[n+]([C@@H]2O[C@H](CO)[C@@H](O)[C@H]2O)c1`, the viability at 48 h, 750 µM in series [1] was determined as 101%; in [2], 77%; in series [3] it was 51%.
Regarding `CCOC(=O)c1ccc[n+]([C@@H]2O[C@H](COC(C)=O)[C@@H](OC(C)=O)[C@H]2OC(C)=O)c1`, the Activity is 130% in series [7]; 160% in series [8]; 260% in [9]; “Non-toxic” in [10]; “Non-toxic” in series [11]; “Non-toxic” in [12].
`CNC(=O)c1ccc[n+]([C@@H]2O[C@H](CO)[C@@H](O)[C@H]2O)c1`: the values for the viability at 48 h, 750 µM in series [1], in series [2] and in series [3] were 79%, 72% and 76%, respectively.
